{"source": "paper PMC11185543", "about": "(bioRxiv, 2024)", "key": {"p-GCN2": {"test_system": "p-GCN2", "assay": "Immunoblot for p-GCN2 in mouse embryonic fibroblasts", "format": "cell-based", "details": "6 h, MEFs", "procedure,_shortened": "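MEFs grown in DMEM with 10% FBS were exposed to test compound (1 μM or 100 nM) or DMSO for 6 h. Protein lysates were collected and immunoblotted.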"}, "NOD mice [1]": {"test_system": "NOD mice", "assay": "Insulitis score in prediabetic NOD mice after two weeks of treatment", "format": "in vivo", "details": "0.25 or 2.5 mg/kg intraperitoneal for 2 weeks", "procedure,_shortened": "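Female NOD mice, 6 weeks old, received vehicle (5% DMSO, 2% Tween 80, 20% PEG400, saline) or test compound by intraperitoneal injection for two weeks. Pancreata were fixed in 4% paraformaldehyde, paraffin-embedded and sectioned. Islet infiltration was scored 1–4: none, <50% circumference, >50% circumference, intra-islet. N=4–5 mice per group; mean ±SEM; ANOVA.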"}, "NOD mice [2]": {"test_system": "NOD mice", "assay": "β cell mass in NOD mice after two weeks of treatment", "format": "in vivo", "details": "0.25 or 2.5 mg/kg intraperitoneal for 2 weeks", "procedure,_shortened": "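Female NOD mice, 6 weeks old, were given test compound or vehicle (5% DMSO, 2% Tween 80, 20% PEG400, saline) intraperitoneally for two weeks. Pancreata were fixed in 4% paraformaldehyde, paraffin-embedded, sectioned and stained for insulin. β cell mass was derived from insulin+ area relative to whole pancreas area. N=4–5 mice per group; mean ±SEM; ANOVA.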"}, "human islets": {"test_system": "human islets", "assay": "Polyribosome profiling of human islets treated with proinflammatory cytokines", "format": "cell-based", "details": "50 nM with IFN-γ + IL-1β", "procedure,_shortened": "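Human islets were pretreated 1 h with vehicle or test compound (50 nM), then exposed 18–24 h to 1000 IU/mL IFN-γ + 50 IU/mL IL-1β. Translation was halted with 50 μg/mL cycloheximide for 10 min, and lysates were made in buffer pH 7.5 with 10 mM MgCl2. Lysates were run on a 50–10% sucrose gradient (40,000 rpm, 2 h, 4°C) and fractionated with A254 monitoring. Fraction RNA was quantified by qRT-PCR relative to input.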"}, "PD-L1": {"test_system": "PD-L1", "format": "cell-based, human", "details": "10 μM concurrent with cytokines 18–24 h, GOLM1 siRNA, EndoC-βH1 cells", "procedure,_shortened": "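EndoC-βH1 cells (low-glucose DMEM, 2% BSA, nicotinamide, β-mercaptoethanol, matrigel-fibronectin coating) had 1 h pretreatment with DMSO or test compound (50 nM). They were then co-treated 18–24 h with 1000 IU/mL IFN-γ + 50 IU/mL IL-1β. For knockdown, Accell GOLM1 siRNA was used and protein was taken 72–96 h later. Proteasome blockade was 10 μM MG132 with cytokines 18–24 h, starting 72 h post-knockdown. Immunoblot; N=3 biological replicates; ANOVA.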"}}, "note": "Where a SMILES comes first, the peptide text is derived from it. The star is where a group is joined. Cbz = O=C(OCc1ccccc1)*"}
{"molecule": "C/C=C(/C)C(=O)O[C@H]1C(C)=C2[C@H]([C@@H]1OC(=O)CCCCCCC)[C@@](C)(OC(C)=O)C[C@H](OC(=O)CCC)[C@@]1(O)[C@H]2OC(=O)[C@@]1(C)O", "note": "[thapsigargin]", "values": [{"measurement": "effect on p-GCN2", "setting": "p-GCN2; 1 μM", "result": "suppresses it"}]}
{"molecule": "O=C(CC1NCCCC1O)Cn1cnc2cc(Br)c(Cl)cc2c1=O", "note": "(stereo not drawn) [halofuginone]", "values": [{"measurement": "effect on p-GCN2", "setting": "p-GCN2; 100 nM", "result": "robustly induces p-GCN2"}]}
{"molecule": "O=C(COc1ccc(Cl)cc1)NC1CCC(NC(=O)COc2ccc(Cl)cc2)CC1", "note": "(stereo not drawn) [ISRIB]", "values": [{"measurement": "insulitis", "setting": "NOD mice [1]", "result": "significant reduction in insulitis"}, {"measurement": "β cell mass", "setting": "NOD mice [2]", "result": "no effect on β cell mass"}, {"measurement": "RNA sedimenting with polysomes (translation initiation blockade)", "setting": "human islets", "result": "recovery of the RNA sedimenting with polysomes"}]}
{"molecule": "CC(C)C[C@@H](C=O)NC(=O)[C@H](CC(C)C)NC(=O)[C@H](CC(C)C)NC(=O)OCc1ccccc1", "note": "[MG132] (Cbz-Leu-Leu-Leu-aldehyde)", "values": [{"measurement": "attenuation of PD-L1 levels upon GOLM1 knockdown", "setting": "PD-L1", "result": "partially reversed"}]}
